ChEMBL document CHEMBL4402576, “Discovery and Development of Small-Molecule Inhibitors of Glycogen Synthase” (J Med Chem, 2020)
pIC50, pKi: −log10 of the molar value. The source made the active and inactive calls. The calls are words filed in the database; no cut-off is given here.

Columns and labels:
Saccharomyces cerevisiae [1] = test: Inhibition of recombinant His-tagged yeast GYS2P expressed in Escherichia coli BL21(DE3) cells assessed as enzyme activity at 300 uM using UDPG as substrate in presence of G-6-P by 14C-glucose incorporation assay relative to control; set-up: scale not given: the % may be the effect or the level left
[2] = Competitive inhibition of recombinant His-tagged yeast GYS2P expressed in Escherichia coli BL21(DE3) cells using UDPG as substrate in presence of G-6-P by 14C-glucose incorporation based Michaelis-Menton plot analysis; set-up: species or system Saccharomyces cerevisiae
In short: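 Ni-NTA then Q-Sepharose purified enzyme (5 μg/ml) assayed by radiolabelled glucose transfer from UDPG into glycogen. UDPG varied 0.2–8 mM with 7.2 mM G6P, covaried against fixed inhibitor levels, 2% (v/v) DMSO throughout. Data fitted to competitive, non-competitive and uncompetitive models, chosen by goodness-of-fit and residuals. Ki given as mean ± SEM of three independent experiments in duplicate.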

[3] = Competitive inhibition of recombinant His-tagged yeast GYS2P expressed in Escherichia coli BL21(DE3) cells using UDPG as substrate in absence of G-6-P by 14C-glucose incorporation based Michaelis-Menton plot analysis; set-up: species or system Saccharomyces cerevisiae
In short: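 Yeast Gsy2p at 5 μg/ml in a 14C-glucose incorporation assay. UDPG was varied from 0.2 to 8 mM without G6P, and inhibitor was covaried up to 0.8 mM. Data were fitted to competitive, non-competitive and uncompetitive models, and the model was chosen by goodness of fit and residuals. Controls contained 2% (v/v) DMSO. Values are mean ± SEM of three independent experiments in duplicate.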

[4] = biological target: T1, Glycogen [starch] synthase, muscle (Homo sapiens) (UniProt P13807); test: Inhibition of C-terminal 6His-tagged wild type human GYS1 assessed as enzyme activity at 300 uM using UDPG as substrate in presence of 1 mM G-6-P by 14C-glucose incorporation assay relative to control; set-up: scale not given: the % may be the effect or the level left
T1 sequence (whole entry): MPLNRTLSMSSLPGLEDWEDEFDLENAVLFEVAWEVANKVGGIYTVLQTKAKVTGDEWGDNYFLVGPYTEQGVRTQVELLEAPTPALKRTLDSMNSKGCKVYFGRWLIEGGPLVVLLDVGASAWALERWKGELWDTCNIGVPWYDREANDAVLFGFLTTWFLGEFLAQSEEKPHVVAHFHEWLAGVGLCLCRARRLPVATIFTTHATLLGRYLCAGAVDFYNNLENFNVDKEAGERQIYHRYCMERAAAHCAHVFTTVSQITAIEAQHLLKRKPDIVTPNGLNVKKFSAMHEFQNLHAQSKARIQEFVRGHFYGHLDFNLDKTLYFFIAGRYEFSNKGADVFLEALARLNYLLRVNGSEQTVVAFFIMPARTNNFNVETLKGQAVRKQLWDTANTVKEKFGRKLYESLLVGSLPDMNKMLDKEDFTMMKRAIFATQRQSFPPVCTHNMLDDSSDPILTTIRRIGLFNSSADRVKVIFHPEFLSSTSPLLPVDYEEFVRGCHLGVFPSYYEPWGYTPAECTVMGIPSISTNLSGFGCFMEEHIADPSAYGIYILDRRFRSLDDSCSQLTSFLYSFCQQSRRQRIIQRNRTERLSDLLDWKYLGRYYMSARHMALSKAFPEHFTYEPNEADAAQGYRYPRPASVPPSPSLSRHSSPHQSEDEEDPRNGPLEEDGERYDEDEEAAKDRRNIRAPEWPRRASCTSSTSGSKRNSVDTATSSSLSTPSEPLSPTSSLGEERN

[5] = biological target: T2, Glycogen [starch] synthase, muscle (Homo sapiens, UniProt P13807); test: Inhibition of C-terminal 6His-tagged wild type human GYS1 using UDPG as substrate in presence of 1 mM G-6-P by 14C-glucose incorporation assay
T2 sequence (P13807 whole entry): T1 sequence (whole entry)
In short: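 Full-length wild-type hGYS1 with C-terminal 6×His tag in place of the intein-chitin binding domain, Ni-NTA purified. Glucose transfer from UDP-[14C]glucose into glycogen with 0.2 mM UDPG and 1 mM G6P. Controls contained 2% (v/v) DMSO. IC50 was fitted by four-parameter logistic. Values are mean ± SEM of at least three independent experiments in duplicate.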

[6] = Inhibition of recombinant His-tagged yeast GYS2P expressed in Escherichia coli BL21(DE3) cells using UDPG as substrate in absence of G-6-P by 14C-glucose incorporation assay; set-up: species or system Saccharomyces cerevisiae
In short: (§1)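 His-tagged yeast Gsy2p, expressed in E. coli BL21(DE3) and purified by Ni-NTA then Q-sepharose. Radiochemical incorporation of glucose into glycogen with 0.3 mM UDPG, with or without 0.04 mM G6P. Controls contained 2% (v/v) DMSO. IC50 was fitted by four-parameter logistic. Values are mean ± SEM of at least three independent experiments in duplicate.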

[7] = biological target: T1, Glycogen [starch] synthase, muscle (Homo sapiens); test: Inhibition of glycogen synthase in human HEK293 cell lysates overexpressing mouse PTG at 100 uM using 0.2 mM UDPG as substrate in presence of 1 mM G-6-P by 14C-glucose incorporation assay; type: subcellular; conditions: Lysate
In short: (§2)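 Lysates came from HEK293 cells stably expressing PTG (5.5 mM glucose αMEM, 10% FBS, hygromycin) or from Rat-1 cells (25 mM glucose DMEM, 10% FBS), grown 3–4 days to confluency. Cells were lysed by freezing, scraping and sonication in Tris/EDTA/EGTA/NaF buffer with protease inhibitors and Triton. Assays used 0.15 mg/mL (HEK293-PTG) or 0.75 mg/mL (Rat-1) lysate in 50 mM Tris-HCl pH 7.8 with 6.7 mg/ml glycogen and 2% DMSO. Read-out was [14C]glucose incorporation relative to DMSO control, in triplicate.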

[8] = biological target: T3, Glycogen [starch] synthase, muscle (Rattus norvegicus) (UniProt A2RRU1); test: Inhibition of glycogen synthase in rat-1 fibroblast cell lysates at 100 uM using 0.2 mM UDPG as substrate in presence of 1 mM G-6-P by 14C-glucose incorporation assay; type: subcellular; conditions: Lysate; in short: as §2
T3 sequence (whole entry): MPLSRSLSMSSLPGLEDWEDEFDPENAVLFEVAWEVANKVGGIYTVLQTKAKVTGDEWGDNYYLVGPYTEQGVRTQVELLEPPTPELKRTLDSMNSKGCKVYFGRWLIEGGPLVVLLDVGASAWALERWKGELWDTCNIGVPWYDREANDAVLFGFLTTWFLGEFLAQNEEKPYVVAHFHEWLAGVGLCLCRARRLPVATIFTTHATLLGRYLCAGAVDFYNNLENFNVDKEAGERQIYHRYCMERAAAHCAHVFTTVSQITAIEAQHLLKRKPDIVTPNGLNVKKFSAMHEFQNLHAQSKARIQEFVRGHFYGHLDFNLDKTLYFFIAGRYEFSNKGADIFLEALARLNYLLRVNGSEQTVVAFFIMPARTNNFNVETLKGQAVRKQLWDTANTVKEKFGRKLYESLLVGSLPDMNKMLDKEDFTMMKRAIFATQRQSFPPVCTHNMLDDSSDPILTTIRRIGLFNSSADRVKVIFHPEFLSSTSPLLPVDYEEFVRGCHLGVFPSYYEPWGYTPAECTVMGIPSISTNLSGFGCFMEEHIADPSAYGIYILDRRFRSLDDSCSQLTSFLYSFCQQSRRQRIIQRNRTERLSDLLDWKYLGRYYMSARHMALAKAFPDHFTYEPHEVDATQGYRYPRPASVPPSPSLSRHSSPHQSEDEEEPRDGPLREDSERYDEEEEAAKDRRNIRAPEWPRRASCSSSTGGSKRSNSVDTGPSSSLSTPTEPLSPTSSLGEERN

Homo sapiens [9] = species on record: Homo sapiens; test: Inhibition of C-terminal 6His-tagged human GYS1 delta634S8,11N mutant at 100 uM using UDPG as substrate in presence of 0.4 mM G-6-P by 14C-glucose incorporation assay relative to control
[10] = Inhibition of recombinant His-tagged yeast GYS2P expressed in Escherichia coli BL21(DE3) cells using UDPG as substrate in presence of 0.04 mM G-6-P by 14C-glucose incorporation assay; set-up: species or system Saccharomyces cerevisiae; in short: as §1
[11] = Inhibition of C-terminal 6His-tagged human GYS1 delta634S8,11N mutant using UDPG as substrate in presence of 0.4 mM G-6-P by 14C-glucose incorporation assay
In short: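 Truncated hGYS1 (residues 635–737 deleted, Ser8/Ser11→Asn, C-terminal 6×His, Ni-NTA purified; activation state ~0.2). Radiolabelled glucose incorporation into glycogen with 0.2 mM UDPG and 0.4 mM G6P. Controls contained 2% (v/v) DMSO. IC50 was fitted by four-parameter logistic. Values are mean ± SEM of at least three independent experiments in duplicate.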

Homo sapiens [12] = species on record: Homo sapiens; test: Inhibition of C-terminal 6His-tagged human GYS1 delta634S8,11N mutant assessed as enzyme activity at 300 uM using UDPG as substrate in presence of 0.4 mM G-6-P by 14C-glucose incorporation assay relative to control; set-up: scale not given: the % may be the effect or the level left
Saccharomyces cerevisiae [13] = test: Inhibition of recombinant His-tagged yeast GYS2P expressed in Escherichia coli BL21(DE3) cells assessed as enzyme activity at 20 uM using UDPG as substrate in presence of G-6-P by 14C-glucose incorporation assay relative to control; set-up: scale not given: the % may be the effect or the level left
[14] = biological target: T3, Glycogen [starch] synthase, muscle (Rattus norvegicus); test: Inhibition of glycogen synthase in rat-1 fibroblast cell lysates at 100 uM using 0.2 mM UDPG as substrate in presence of 1 mM G-6-P by 14C-glucose incorporation assay relative to control; type: subcellular; conditions: Lysate; in short: as §2
[15] = biological target: T1, Glycogen [starch] synthase, muscle (Homo sapiens); test: Inhibition of C-terminal 6His-tagged wild type human GYS1 assessed as enzyme activity at 20 uM using UDPG as substrate in presence of 1 mM G-6-P by 14C-glucose incorporation assay relative to control; set-up: scale not given: the % may be the effect or the level left
[16] = biological target: T2, Glycogen [starch] synthase, muscle; test: Competitive inhibition of C-terminal 6His-tagged human GYS1 using UDPG as substrate in presence of G-6-P by 14C-glucose incorporation based Michaelis-Menton plot analysis
In short: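 Radiolabel transfer from UDP-[14C]glucose into glycogen. Inhibitor and UDPG concentrations were covaried. Data were fitted to competitive, non-competitive and uncompetitive models, and the model was chosen by goodness of fit and residuals. Controls contained 2% (v/v) DMSO. Values are mean ± SEM of three independent experiments, each in duplicate.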

[17] = Inhibition of recombinant yeast GYS2P Y513L mutant using UDPG as substrate in presence of 7.2 mM G-6-P by 14C-glucose incorporation assay; set-up: species or system Saccharomyces cerevisiae
In short: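 Yeast Gsy2p Y513L mutant, purified like the wild type. Assayed by 14C-glucose incorporation into glycogen with UDPG under saturating 7.2 mM G6P. IC50 curves used triplicate measurements, with three experiments performed.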

Homo sapiens [18] = species on record: Homo sapiens; test: Inhibition of C-terminal 6His-tagged human GYS1 delta634S8,11N mutant assessed as enzyme activity at 20 uM using UDPG as substrate in presence of 0.4 mM G-6-P by 14C-glucose incorporation assay relative to control; set-up: scale not given: the % may be the effect or the level left
[19] = biological target: T1, Glycogen [starch] synthase, muscle (Homo sapiens); test: Inhibition of glycogen synthase in human HEK293 cell lysates overexpressing mouse PTG at 100 uM using 0.2 mM UDPG as substrate in presence of 1 mM G-6-P by 14C-glucose incorporation assay relative to control; type: subcellular; conditions: Lysate; in short: as §2

SMILES	Activity (Saccharomyces cerevisiae [1]) [%]	pKi [2]	pKi [3]	Activity [4] [%]	pIC50 [5]	pIC50 [6]	inhibition [7]	inhibition [8]	inhibition (Homo sapiens [9]) [%]	pIC50 [10]	pIC50 [11]	Activity (Homo sapiens [12]) [%]	Activity (Saccharomyces cerevisiae [13]) [%]	inhibition [14] [%]	Activity [15] [%]	pKi [16]	pIC50 [17]	Activity (Homo sapiens [18]) [%]	inhibition [19] [%]
COc1cc(-c2c(-c3ccccc3)ncn2CCC2CCCN2C)ccc1O (racemic)	36.5	3.43	3.54	77.1	3.06	3.55	inactive	inactive	> 20	3.58	3.79	46.5							
Oc1ccc(-c2c(-c3ccc(O)c(O)c3O)n[nH]c2C(F)(F)F)cc1					5.56					5.10			0.97	100	-0.26	5.88	4.47	-1.01	100
